Compounds with a hit are over-represented: about 2.4% of the library has one in this group of screens.
S1P4 ag – human S1P4 receptor agonism; O95977; AID 1509; hit rate 0.35% among 220,000; S1P4-expressing cell line, agonist reporter assay; activation, % at 4.98 µM; in the data active means activation above about 11%
Target sequence (O95977 whole entry, looked up): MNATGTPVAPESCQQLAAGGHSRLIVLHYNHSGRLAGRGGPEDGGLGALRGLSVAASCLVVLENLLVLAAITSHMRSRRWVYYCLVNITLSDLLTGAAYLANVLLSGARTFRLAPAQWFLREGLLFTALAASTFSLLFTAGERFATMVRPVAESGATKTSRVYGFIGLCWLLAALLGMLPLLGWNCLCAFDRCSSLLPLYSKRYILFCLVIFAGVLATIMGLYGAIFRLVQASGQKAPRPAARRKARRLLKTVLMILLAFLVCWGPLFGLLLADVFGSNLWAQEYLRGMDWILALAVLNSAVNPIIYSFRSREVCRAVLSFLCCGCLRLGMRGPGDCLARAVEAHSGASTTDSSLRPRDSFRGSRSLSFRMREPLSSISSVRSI
NPY-Y1 PAM-ag – human NPY-Y1 potentiation or agonism, primary screen; P25929; activation, % at 3.6 µM; hit rate 0.37% among 220,000; NPY-Y1 expressing cells, potentiator/agonist activation; in the data active means activation above about 33%, passing the limit was not always enough;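 further: cells stimulated with NPY at EC10 then isoproterenol at EC100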
Target sequence (P25929 whole entry, looked up): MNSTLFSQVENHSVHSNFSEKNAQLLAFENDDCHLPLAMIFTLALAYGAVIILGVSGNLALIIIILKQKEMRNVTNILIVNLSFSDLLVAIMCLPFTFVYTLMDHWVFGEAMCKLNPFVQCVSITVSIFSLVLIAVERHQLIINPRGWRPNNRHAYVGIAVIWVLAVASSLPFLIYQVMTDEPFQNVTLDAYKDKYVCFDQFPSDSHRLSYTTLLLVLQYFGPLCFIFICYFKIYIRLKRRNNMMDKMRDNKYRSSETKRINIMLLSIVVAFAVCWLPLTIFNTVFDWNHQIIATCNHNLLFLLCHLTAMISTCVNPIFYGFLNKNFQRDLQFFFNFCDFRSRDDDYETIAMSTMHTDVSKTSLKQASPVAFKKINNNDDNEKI
NPY-Y2 antag – NPY-Y2 (human) receptor antagonism; P49146; NPY-Y2 expressing cells, antagonist mode; inhibition, % at 2.7 µM; hit rate 0.99% among 140,000; AID 793; in the data active means inhibition above about 17%
NPY-Y2 PAM-ag – potentiates or activates human NPY-Y2 receptor | cells expressing NPY-Y2, potentiator/agonist read-out | activation, % at 3.6 µM | hit rate 0.45% among 220,000 | AID 1359; in the data active means activation above about 27%;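 further: cells stimulated with NPY near EC25 plus isoproterenol at EC100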
S1P4 antag – blocks the human S1P4 receptor | O95977 | S1P4-expressing cells, antagonist mode, reporter read-out | inhibition, % at 4.98 µM | hit rate 0.26% among 220,000 | AID 1510; in the data active means inhibition above about 29%
NPY Y1 blocker – NPY-Y1 (human) receptor antagonism. HEK293-CNG Y1 cells, membrane potential fluorescence; NPY at EC95, then isoproterenol. inhibition, % at 3.6 µM. hit rate 1% among 200,000. AID 1040;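 active means inhibition above the campaign mean inhibition of all tested compounds plus 3 SD, cut at about 20% in these data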
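Material: HEK293 Y1/CNG channel cell line | Also added: NPY (25 nM), isoproterenol (1 µM), Ro 20-1724 (25 µM) | Compound: One concentration, 3.6 µM, in 0.4% DMSO | Schedule: 3 h dye uptake, 1 h room-temperature compound, 45 min post-isoproterenol | Signal: Membrane-potential fluorescent dye readout | Read-out: % inhibition of NPY effect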
NPY-Y2 confirm – confirmation of human NPY-Y2 receptor potentiators or agonists. cell-based NPY-Y2 potentiator/agonist assay. shares compounds with NPY-Y2 PAM-ag. activation, % at 3.6 µM. hit rate 20% among 450; in the data active means activation above about 33%
NPY-Y1 counter – potentiates or activates NPY-Y1, counter-screen for NPY-Y2 hits; shares compounds with NPY-Y2 PAM-ag; Y1 HEK293-CNG cells, membrane potential fluorescence; activation, % at 3.6 µM; hit rate 20% among 450; in the data active means activation above about 45%;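 further: cells stimulated with submaximal NPY then isoproterenol with phosphodiesterase inhibitor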
NPY-Y1 agonist 2 – activates human NPY-Y1, counter-screen for NPY-Y2 potentiators; shares compounds with NPY-Y2 PAM-ag; HEK293 Y1-CNGC, membrane potential fluorescence, agonism; activation, % at 3.6 µM; hit rate 37% among 450; AID 1702;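 active means activation above the mean of DMSO-only control wells plus 3 SD, cut at about 18% in these data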;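 further: cells stimulated with 1 µM isoproterenol plus the PDE inhibitor Ro 20-1724; Y1 agonists lower the membrane potential dye signal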
CNGC inh – cyclic nucleotide gated channel inhibition as counter-screen. shares compounds with NPY-Y2 PAM-ag. HEK293-CNG parental, isoproterenol cAMP, membrane potential fluorescence. inhibition, % at 3.6 µM. hit rate 32% among 450. AID 1703;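 active means inhibition above the control-well mean plus 3 SD of those wells, cut at about 22% in these data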
Y2 agonist ctr – NPY-Y2 agonism, counter-screen for Y2 potentiators. shares compounds with NPY-Y2 PAM-ag. HEK293 Y2/CNGC cells, membrane potential fluorescence, agonist mode. activation, % at 3.6 µM. hit rate 56% among 450. AID 1710;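 active means activation above the mean of solvent-only control wells plus 3 SD, cut at about 10% in these data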;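 further: cells stimulated by isoproterenol with no NPY added so direct agonism is tested; agonism lowers probe fluorescence through less cAMP and CNG channel opening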
Each line names hits and unclear results; the compound was inactive in the other large screens (follow-up assays come after a bar, where shown).

CCN(CC)c1ccc2c(c1)oc(=O)c1c(Cl)cc(=O)oc12	none
CNC(=O)c1[nH]cnc1C(=O)N[C@@H](Cc1ccccc1)C(=O)OC(C)(C)C	none (no result: NPY-Y2 antag)
CCc1c(C)c(C#N)c2nc3ccccc3n2c1N(C)C	NPY-Y2 PAM-ag 101 | NPY-Y2 confirm inactive | NPY-Y1 counter inactive | NPY-Y1 agonist 2 inactive | CNGC inh inactive | Y2 agonist ctr inactive
Cc1ccc(NS(=O)(=O)c2cc([N+](=O)[O-])ccc2NNC(=S)Nc2cccc(Cl)c2)c(C)c1	NPY-Y2 PAM-ag 31 | NPY-Y2 confirm 76 | NPY-Y1 counter 97 | NPY-Y1 agonist 2 79 | CNGC inh 62 | Y2 agonist ctr 75
CN1CCN(S(=O)(=O)c2ccc(Oc3ccc(F)c(Cl)c3)nc2)CC1	NPY-Y2 PAM-ag 96 (no result: NPY-Y2 antag) | NPY-Y2 confirm inactive | NPY-Y1 counter inactive | NPY-Y1 agonist 2 inactive | CNGC inh inactive | Y2 agonist ctr inactive
CCOC(=O)CC(NC(=O)Cc1ccccc1)c1ccccc1Cl (configuration not stated)	none
Cc1c(C(=O)O)[nH]c2ccc([N+](=O)[O-])cc12	NPY-Y2 PAM-ag 30 (no result: NPY-Y2 antag) | NPY-Y2 confirm inactive | NPY-Y1 counter inactive | NPY-Y1 agonist 2 39 | CNGC inh inactive | Y2 agonist ctr 31
O=C(N/N=C/c1ccc(OC(F)F)cc1)c1cccc(S(=O)(=O)N2CCOCC2)c1	NPY-Y2 PAM-ag 57 (no result: NPY-Y2 antag) | NPY-Y2 confirm inactive | NPY-Y1 counter inactive | NPY-Y1 agonist 2 inactive | CNGC inh inactive | Y2 agonist ctr 10
CCOC(=O)Cc1csc(SCC(=O)Nc2cccc(Cl)c2)n1	none
C/C(N)=C(/C#N)C(=O)CSc1nn(-c2ccc(Cl)cc2)c(=S)s1	NPY-Y2 PAM-ag 35 (no result: NPY-Y2 antag) | NPY-Y2 confirm inactive | NPY-Y1 counter inactive | NPY-Y1 agonist 2 inactive | CNGC inh inactive | Y2 agonist ctr 10.0
O=C(NCc1cccc(Cl)c1)c1cc(COc2ccc3ncccc3c2)on1	NPY-Y2 PAM-ag 37 (no result: NPY-Y2 antag) | NPY-Y2 confirm inactive | NPY-Y1 counter inactive | NPY-Y1 agonist 2 inactive | CNGC inh inactive | Y2 agonist ctr inactive
CCOCCCNC(=O)C(NC(=O)c1ccccc1O)c1ccc(Cl)cc1 (configuration not stated)	none (no result: NPY-Y2 antag)
COCCN(CC(=O)NC1CCCCC1)C(=O)CSc1nc2ccccc2o1	none
Cc1ccc(C(=O)n2nc(-n3cccc3)c3c(C)cc(C)nc32)cc1	NPY-Y2 PAM-ag 57 (no result: NPY-Y2 antag) | NPY-Y2 confirm inactive | NPY-Y1 counter inactive | NPY-Y1 agonist 2 24 | CNGC inh inactive | Y2 agonist ctr 18
CCOc1ccc(C(=O)NCC2CCCO2)cc1OCC (configuration not stated)	none (no result: NPY-Y2 antag)
COc1ccc(-c2n[nH]c(C)c2-c2cnn(-c3ccccc3)c2)c(O)c1C	none
O=C(CCc1ccccc1O)N/N=C/c1ccc(Sc2cccc3cccnc23)o1	NPY-Y2 PAM-ag 37 | NPY-Y2 confirm inactive | NPY-Y1 counter inactive | NPY-Y1 agonist 2 34 | CNGC inh 22 | Y2 agonist ctr 22
Cc1cc(Cl)n2nc(C)c(-c3ccc(Cl)cc3)c2n1	NPY-Y2 PAM-ag 28 (no result: NPY-Y2 antag) | NPY-Y2 confirm 42 | NPY-Y1 counter 59 | NPY-Y1 agonist 2 59 | CNGC inh 63 | Y2 agonist ctr 45
CC1Cc2cc(-c3csc(NC(=O)Cc4cccs4)n3)ccc2N1S(C)(=O)=O (configuration not stated)	NPY-Y2 PAM-ag 44 | NPY-Y2 confirm inactive | NPY-Y1 counter inactive | NPY-Y1 agonist 2 inactive | CNGC inh inactive | Y2 agonist ctr inactive
CCOn1c(=O)c(-c2cccs2)[n+]([O-])c2ccccc21	none
Cc1cc(NC(=O)c2ccccc2F)n(-c2nc3ccccc3[nH]2)n1	NPY-Y2 PAM-ag 91 | NPY-Y2 confirm inactive | NPY-Y1 counter inactive | NPY-Y1 agonist 2 inactive | CNGC inh inactive | Y2 agonist ctr inactive
Cc1cccc(Cl)c1NC(=O)N1CCCN(c2nc3ccc(Cl)cc3s2)CC1	NPY-Y2 PAM-ag 45 (no result: NPY-Y2 antag, NPY Y1 blocker) | NPY-Y2 confirm inactive | NPY-Y1 counter inactive | NPY-Y1 agonist 2 inactive | CNGC inh inactive | Y2 agonist ctr inactive
Cc1ccc(-n2c(SCC(N)=O)nc3c(c2=O)C2(CCCC2)Cc2ccccc2-3)cc1	NPY-Y2 PAM-ag 35 | NPY-Y2 confirm inactive | NPY-Y1 counter 47 | NPY-Y1 agonist 2 43 | CNGC inh 29 | Y2 agonist ctr 42
O=S(=O)(c1cnc(Cl)c(Cl)c1)N1CCc2ccccc21	NPY-Y2 PAM-ag 42 (no result: NPY-Y2 antag, NPY Y1 blocker) | NPY-Y2 confirm inactive | NPY-Y1 counter inactive | NPY-Y1 agonist 2 inactive | CNGC inh 32 | Y2 agonist ctr 23
CCOC(CNC(=O)Cc1c(C)nc2c(-c3ccccc3)c(C)nn2c1C)OCC	none (no result: NPY-Y2 antag)
CC(=O)Nc1ccc(-c2cc3ccccc3o2)cc1	NPY-Y2 PAM-ag 29 | NPY-Y2 confirm inactive | NPY-Y1 counter inactive | NPY-Y1 agonist 2 inactive | CNGC inh inactive | Y2 agonist ctr 13
COC(=O)/C(=C\c1ccc2c(c1)c1ccccc1n2C)NC(=O)c1ccccc1	none
CCOC(=O)C(=CNc1cscc1S(=O)(=O)C(C)C)C(=O)OCC	none (no result: NPY-Y2 antag, NPY Y1 blocker)
CCn1c2ccccc2c2cc(NC(=O)CN(C)CC(=O)Nc3ccc(N4CCOCC4)cc3)ccc21	NPY-Y2 PAM-ag 27 (no result: NPY-Y2 antag) | NPY-Y2 confirm inactive | NPY-Y1 counter inactive | NPY-Y1 agonist 2 inactive | CNGC inh inactive | Y2 agonist ctr 18
COc1ccc(C(=O)Oc2ccc(C(=S)N3CCOCC3)cc2)cc1	none (no result: NPY-Y2 antag)
Cc1ccc(SCCC(=O)OC(C(=O)NC(N)=O)C(C)C)cc1 (configuration not stated)	none (no result: NPY-Y2 antag)
COc1ccc(OC)c(S(=O)(=O)N2CCC(C(=O)Nc3ccccc3)CC2)c1	none (no result: NPY-Y2 antag)
O=C(NCCCn1ccnc1)/C(=C\c1cccs1)NC(=O)c1ccco1	none
CCOc1ccc(N2C(=O)C(=O)/C(=C(/O)c3ccccc3)C2c2ccccc2[N+](=O)[O-])cc1 (configuration not stated)	none (no result: NPY-Y2 antag, NPY Y1 blocker)
O=C(O)C1CCCN1c1nc(C(F)(F)F)nc2ccccc12 (configuration not stated)	NPY-Y2 PAM-ag 75 (no result: NPY-Y2 antag) | NPY-Y2 confirm inactive | NPY-Y1 counter inactive | NPY-Y1 agonist 2 inactive | CNGC inh inactive | Y2 agonist ctr inactive
N#C/C(=N/Nc1ccc([N+](=O)[O-])cc1)C(=N)N1CCCCC1	NPY-Y2 PAM-ag 35 (no result: NPY-Y2 antag) | NPY-Y2 confirm inactive | NPY-Y1 counter 45 | NPY-Y1 agonist 2 43 | CNGC inh 28 | Y2 agonist ctr 30
CC(=O)N1CC(=O)N=C1SCC(=O)Nc1nc(C)c(-c2ccccc2)s1	NPY-Y2 PAM-ag 37 (no result: NPY-Y2 antag) | NPY-Y2 confirm inactive | NPY-Y1 counter inactive | NPY-Y1 agonist 2 41 | CNGC inh 40 | Y2 agonist ctr 28

Source: PubChem BioAssay (The Scripps Research Institute Molecular Screening Center)
